Measurements reported in ChEMBL document CHEMBL1141192 (J Med Chem, 2005).
Converted amounts (≈) assume the structure as drawn.

Legend:
[1] = biological target: Adenosine kinase (Homo sapiens, UniProt P55263); test: Inhibitory activity against recombinant human adenosine kinase
[2] = Solubility in water at pH 7.4
[3] = test system: Rattus norvegicus; test: Inhibition of the licking and biting response at 20 mg/kg, po in rat by formalin paw antinociceptive assay; type: functional; details: Sprague-Dawley
Outline: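 Screening: fasted male SD rats (105–115 g), three per compound, 20 mg/kg po in 0.1% MC 15 min before 2% formalin (50 μL s.c., right hindpaw). Licking/biting scored 5 s per 30 s; percent inhibition reported for 2nd phase (15–30 min); positive control 5 mg/kg po each run.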

Chain of Adenosine kinase (P55263 whole entry): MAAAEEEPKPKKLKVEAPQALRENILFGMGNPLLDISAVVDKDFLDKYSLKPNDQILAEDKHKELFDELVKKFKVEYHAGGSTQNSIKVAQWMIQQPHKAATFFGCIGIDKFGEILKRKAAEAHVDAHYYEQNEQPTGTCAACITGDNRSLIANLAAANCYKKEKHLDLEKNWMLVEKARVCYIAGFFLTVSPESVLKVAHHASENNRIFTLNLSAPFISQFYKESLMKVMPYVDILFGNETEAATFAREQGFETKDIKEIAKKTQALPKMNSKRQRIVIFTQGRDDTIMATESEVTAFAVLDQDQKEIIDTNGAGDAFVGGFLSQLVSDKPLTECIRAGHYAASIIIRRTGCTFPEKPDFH

Row | IC50 [1] | solubility [2] | Compound | inhibition in vivo at 20 mg/kg [3]
1 | 0.5 nM | < 0.05 µg/mL | C[C@H]1O[C@@H](n2cc(-c3ccccc3)c3c(NCC(=O)Nc4ccccc4)ncnc32)[C@H](O)[C@@H]1O | 62%
2 | > 10000 nM | – | O=C(CNc1[nH]cnc2ncc(-c3ccccc3)c1-2)NC1CC1 | –
3 | 4 nM | 7 µg/mL (≈ 15.9 µM) | CC(C)CNC(=O)CNc1ncnc2c1c(-c1ccccc1)cn2[C@@H]1O[C@H](C)[C@@H](O)[C@H]1O | 16%
4 | 880 nM | 5 µg/mL (≈ 10.6 µM) | C[C@H]1O[C@@H](n2cc(I)c3c(NCC(=O)NC4CC4)ncnc32)[C@H](O)[C@@H]1O | –
5 | 40 nM | 140 µg/mL (≈ 340 µM) | CCNC(=O)CNc1ncnc2c1c(-c1ccccc1)cn2[C@@H]1O[C@H](C)[C@@H](O)[C@H]1O | 52%
6 | 27 nM | 32 µg/mL (≈ 83.5 µM) | CNC(=O)Nc1ncnc2c1c(-c1ccccc1)cn2[C@@H]1O[C@H](C)[C@@H](O)[C@H]1O | –
7 | 140 nM | 3 µg/mL (≈ 7.84 µM) | CC(C)CNc1ncnc2c1c(-c1ccccc1)cn2[C@@H]1O[C@H](C)[C@@H](O)[C@H]1O | –
8 | 145 nM | > 1000 µg/mL | C[C@H]1O[C@@H](n2cc(-c3ccccc3)c3c(NCC(=O)NCCCN(C)C)ncnc32)[C@H](O)[C@@H]1O | 22%
9 | 1700 nM | 270 µg/mL (≈ 708 µM) | O=C(CNc1ncnc2c1c(-c1ccccc1)cn2COCCO)NC1CC1 | –
10 | 210 nM | > 1000 µg/mL | CCN(CC)CCNC(=O)CNc1ncnc2c1c(-c1ccccc1)cn2[C@@H]1O[C@H](C)[C@@H](O)[C@H]1O | 11%
11 | 2500 nM | – | C[C@H]1O[C@@H](n2cc(-c3ccccc3)c3c(NCCC(N)=O)ncnc32)[C@H](O)[C@@H]1O | –
12 | 2 nM | – | COCCCNC(=O)CNc1ncnc2c1c(-c1ccccc1)cn2[C@@H]1O[C@H](C)[C@@H](O)[C@H]1O | 24%
13 | 1.3 nM | 17 µg/mL (≈ 38.9 µM) | C[C@H]1O[C@@H](n2cc(-c3ccccc3)c3c(NC(=O)C(=O)NC4CC4)ncnc32)[C@H](O)[C@@H]1O | 17%
14 | 0.9 nM | 7 µg/mL (≈ 14.7 µM) | O=C(CNc1ncnc2c1c(-c1ccccc1)nn2[C@@H]1O[C@H](CO)[C@@H](O)[C@H]1O)Nc1ccccc1 | -10%
15 | 6 nM | 620 µg/mL (≈ 1460 µM) | C[C@H]1O[C@@H](n2nc(-c3ccccc3)c3c(NCC(=O)NC4CC4)ncnc32)[C@H](O)[C@@H]1O | 7%
16 | 100 nM | 16 µg/mL (≈ 43.4 µM) | CCCNc1ncnc2c1c(-c1ccccc1)cn2[C@@H]1O[C@H](C)[C@@H](O)[C@H]1O | –
17 | 20 nM | 280 µg/mL (≈ 684 µM) | O=C(CNc1ncnc2c1c(-c1ccccc1)cn2[C@@H]1OC[C@@H](O)[C@H]1O)NC1CC1 | 17%
18 | 380 nM | 36 µg/mL (≈ 98.2 µM) | C[C@H]1O[C@@H](n2cc(-c3ccccc3)c3c(NC4CC4)ncnc32)[C@H](O)[C@@H]1O | –
19 | 2500 nM | – | C[C@@H](Nc1ncnc2c1c(-c1ccccc1)cn2[C@@H]1O[C@H](C)[C@@H](O)[C@H]1O)C(=O)NC1CC1 | –
20 | 60 nM | < 0.05 µg/mL | O=C(CNc1ncnc2c1c(-c1ccccc1)cn2COCCO)Nc1ccc(Cl)cc1 | 31%
21 | 1 nM | 6 µg/mL (≈ 13.3 µM) | C[C@H]1O[C@@H](n2cc(-c3ccccc3)c3c(NCC(=O)NC4CCCC4)ncnc32)[C@H](O)[C@@H]1O | 16%

Row | IC50 [1] | solubility [2] | Compound | inhibition in vivo at 20 mg/kg [3]
22 | – | < 0.05 µg/mL | C[C@H]1O[C@@H](n2cc(-c3ccccc3)c3c(Nc4ccccc4)ncnc32)[C@H](O)[C@@H]1O | –
23 | 0.6 nM | – | O=C(CNc1ncnc2c1c(-c1ccccc1)cn2[C@@H]1OC[C@@H](O)[C@H]1O)Nc1ccccc1 | 37%
24 | 0.8 nM | 240 µg/mL (≈ 604 µM) | CNC(=O)CNc1ncnc2c1c(-c1ccccc1)cn2[C@@H]1O[C@H](C)[C@@H](O)[C@H]1O | 35%
25 | 16 nM | 650 µg/mL (≈ 1470 µM) | C[C@H]1O[C@@H](n2cc(-c3ccccc3)c3c(NCC(=O)NCCCO)ncnc32)[C@H](O)[C@@H]1O | 4%
26 | 10 nM | 370 µg/mL (≈ 840 µM) | O=C(CNc1ncnc2c1c(-c1ccccc1)nn2[C@@H]1O[C@H](CO)[C@@H](O)[C@H]1O)NC1CC1 | 6%
27 | 45 nM | 0.1 µg/mL (≈ 0.263 µM) | C[C@H]1O[C@@H](n2cc(-c3ccccc3)c3c(NCC4CC4)ncnc32)[C@H](O)[C@@H]1O | –
28 | 3 nM | 76 µg/mL (≈ 173 µM) | O=C(CNc1ncnc2c1c(-c1ccccc1)cn2[C@@H]1O[C@H](CO)[C@@H](O)[C@H]1O)NC1CC1 | 21%
29 | 38 nM | 230 µg/mL (≈ 521 µM) | COCCNC(=O)CNc1ncnc2c1c(-c1ccccc1)cn2[C@@H]1O[C@H](C)[C@@H](O)[C@H]1O | 44%
30 | 5 nM | 535 µg/mL (≈ 1250 µM) | CCONC(=O)CNc1ncnc2c1c(-c1ccccc1)cn2[C@@H]1O[C@H](C)[C@@H](O)[C@H]1O | 0%
31 | 0.2 nM | < 0.05 µg/mL | C[C@H]1O[C@@H](n2cc(-c3ccccc3)c3c(NCC(=O)Nc4ccc(Cl)cc4)ncnc32)[C@H](O)[C@@H]1O | 62%
32 | 25 nM | 26 µg/mL (≈ 61.1 µM) | CC(C)NC(=O)CNc1ncnc2c1c(-c1ccccc1)cn2[C@@H]1O[C@H](C)[C@@H](O)[C@H]1O | 74%
33 | 530 nM | 480 µg/mL (≈ 1100 µM) | C[C@H](Nc1ncnc2c1c(-c1ccccc1)cn2[C@@H]1O[C@H](C)[C@@H](O)[C@H]1O)C(=O)NC1CC1 | –
34 | 7 nM | 38 µg/mL (≈ 89.3 µM) | CCCNC(=O)CNc1ncnc2c1c(-c1ccccc1)cn2[C@@H]1O[C@H](C)[C@@H](O)[C@H]1O | 41%
35 | – | < 0.05 µg/mL | C[C@H]1O[C@@H](n2cc(-c3ccccc3)c3c(Nc4ccc(F)cc4)ncnc32)[C@H](O)[C@@H]1O | –
36 | 4 nM | – | CCCOC(=O)Nc1ncnc2c1c(-c1ccccc1)cn2[C@@H]1O[C@H](C)[C@@H](O)[C@H]1O | –
37 | 2 nM | 750 µg/mL (≈ 1960 µM) | C[C@H]1O[C@@H](n2cc(-c3ccccc3)c3c(NCC(N)=O)ncnc32)[C@H](O)[C@@H]1O | –
38 | 1.3 nM | 44 µg/mL (≈ 101 µM) | C[C@H]1O[C@@H](n2cc(-c3ccccc3)c3c(NCC(=O)NC4CCC4)ncnc32)[C@H](O)[C@@H]1O | 60%
39 | 300 nM | > 1000 µg/mL | C[C@H]1O[C@@H](n2cc(-c3ccccc3)c3c(NCC(=O)NCCN(C)C)ncnc32)[C@H](O)[C@@H]1O | –
40 | 6 nM | 12 µg/mL (≈ 27.4 µM) | C[C@H]1O[C@@H](n2cc(-c3ccccc3)c3c(NCC(=O)NCC4CC4)ncnc32)[C@H](O)[C@@H]1O | 42%
41 | 460 nM | 105 µg/mL (≈ 240 µM) | C[C@H]1O[C@@H](n2cc(-c3ccccc3)c3c(NCC(=O)N(C)C4CC4)ncnc32)[C@H](O)[C@@H]1O | –
42 | 0.5 nM | 8 µg/mL (≈ 18.2 µM) | C[C@H]1O[C@@H](n2cc(-c3ccccc3)c3c(NC/C(S)=N\C4CC4)ncnc32)[C@H](O)[C@@H]1O | 22%
